Test results as given in ChEMBL document CHEMBL1212823, “m-Azipropofol (AziPm) a photoactive analogue of the intravenous general anesthetic propofol” (J Med Chem, 2010).
Values after ≈ are worked out from the molar mass of the structure shown. Active and inactive are the calls of the source. The calls are words filed in the database; no cut-off is given here.

Columns and labels:
Equus caballus [1] = organism: Equus caballus; assay: Binding affinity to horse spleen apoferritin by isothermal titration calorimetry
Outline: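 Sequential titrations were linked and corrected with ligand-into-buffer, buffer-into-protein and buffer-into-buffer controls. Heats were fitted to a single binding-site class, Hill slope fixed at 1; mean with 95% CI.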

Equus caballus [2] = organism: Equus caballus; assay: Binding affinity to horse spleen apoferritin using 1-AMA by fluorescence competition assay
Outline: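 HSAF 7 μM with 7 μM 1-aminoanthracene in pH 7.4 PBS, titrated with compound 0–110 μM. Excitation 380 nm, emission 400–800 nm, baseline-corrected. Variable-slope Hill fit gave IC50 and Hill slope; KD obtained by Cheng–Prusoff correction for the 1-AMA competitor.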

Xenopus laevis [3] = assay: Anesthetic effect on Xenopus laevis tadpole assessed as loss of spontaneous motion measured for 30 seconds after 30 mins; type: functional, organism-based; settings: 0.5 h
Outline: (§1)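 Xenopus tadpoles in groups of 10, in 30 mL pond water containing a range of compound concentrations, incubated 30 min to equilibrate. Water was then replaced with fresh pond water and recovery followed over 24 h.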

Xenopus laevis [4] = assay: Anesthetic effect on Xenopus laevis tadpole assessed as loss of startle reflex after 30 mins; type: functional, organism-based; settings: 0.5 h; outline: as §1
[5] = molecular target: T1, GABA-A receptor; alpha-1/beta-2/gamma-2 (Rattus norvegicus) (UniProt P18508+P62813+P63138); assay: Activation of rat alpha-1-beta-2-gamma-2L expressed in HEK293 cells assessed as potentiation of GABA-induced current at 0.3 to 3 uM by electrophysiological assay relative to control; type: cell-based
[6] = molecular target: T1, GABA-A receptor; alpha-1/beta-2/gamma-2 (Rattus norvegicus); assay: Activation of rat alpha-1-beta-2-gamma-2L expressed in HEK293 cells at 30 uM by electrophysiological assay; type: cell-based
[7] = Binding affinity to horse spleen apoferritin using 1-AMA by fluorescence competition method
[8] = Chemical stability of the compound assessed as half life in presence of UV irradiation; type: physicochemical
Outline: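 A 160 μM solution in distilled water in a 1 cm quartz cuvette was irradiated at 350 nm for 30 min. UV spectra were taken every 3 min to follow loss of the diazirine peak (368 nm); t1/2 reported with 95% CI.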

[9] = Solubility of the compound in water; type: physicochemical
Outline: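 Extinction coefficient of the 368 nm diazirine band determined in methanol at known concentration; maximal concentration in distilled water then calculated from UV absorbance using that coefficient.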

Compound	Activity (Equus caballus [1])	Activity (Equus caballus [2])	EC50 (Xenopus laevis [3])	EC50 (Xenopus laevis [4])	fold change (FC) [5]	Activity [6]	Kd [7]	half-life [8]	solubility [9]
CC(C)c1cccc(C(C)C)c1O [PROPOFOL]	4.8 µM	12 µM	1100 nM	2800 nM	9.3	Active	10000 nM	–	–
CC(C)c1ccc(C2(C(F)(F)F)N=N2)cc1O	21 µM	23 µM	1100 nM	3100 nM	1.7	inactive	19000 nM	34 min	185 µM (≈ 45.2 µg/mL)
